Tested on: MS2 coat protein
Test: apparent Kd, MS2 coat protein; higher = weaker binding; RNA-MaP array; FMN 200 µM where present
In short: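 Designs were transcribed by stalled E. coli RNA polymerase on Illumina sequencing-chip clusters. They were titrated with SNAP-549-labelled MS2 coat protein from 0.7 or 1.5 nM, doubling to 3 µM, without and then with constant ligand. Buffer: 100 mM Tris-HCl pH 7.5, 80 mM KCl, 4 mM MgCl2, BSA, DTT, yeast tRNA, Tween-20. Green signal was normalised to red-channel RNA signal and control-cluster median Fmax. Apparent Kd is the median of filtered per-cluster binding-curve fits.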

[1] = designed as: OFF switch for flavin mononucleotide, no ligand
[2] = ligand present: flavin mononucleotide, designed as: OFF switch for flavin mononucleotide
[3] = designed as: ON switch for flavin mononucleotide, no ligand
[4] = ligand present: flavin mononucleotide, designed as: ON switch for flavin mononucleotide

Row | Sequence | apparent Kd [1] | apparent Kd [2] | apparent Kd [3] | apparent Kd [4]
1 | CACCGUUACCGAGGAUAUCGUACAUGAGGAUCACCCAUGUAAUAAAUGAGAAUUUCGGAUGUAUGCGAGAAGGCGGGAAUCGGC | 34.1 nM | 29.8 nM |  | 
2 | UAAAUUUUAUGAUAUUAUGACAUUAGAAGGCUGUACAUGUUGAUACAUGAGGAUCACCCAUGUAUAGAGGAUAUAGACAAUUAU | 40.5 nM | 92.6 nM |  | 
3 | CAUGUCCUCACAGGAUAUGCACCACUUUGUGGUGCAGAAGGGUGAAUACAUGAGGAUCACCCAUGUGGACAUGAUAUAUUUAAG |  |  | 1200 nM | 75.4 nM
4 | CGCUAUGACAUAGGAUAUUGGUACAUGAGGAUCACCCAUGUCAACCUUUAAGCAAAAUUUGUUGACAAGAAGGAUGUGGUAGCG |  |  | 11 nM | 7.71 nM
5 | GCCAUCAUAUGAGGAUAUGACACCGAAACGGUGUCAGAAGGCAUGUCGAUAGACAUGAGGAUCACCCAUGUUUAGAUGAUGGCA |  |  | 104 nM | 21.5 nM
6 | GCCAUCGCAUGAGGAUAUGCUCCGGUUUCCGGAGCAGAAGGCGUGUCAUUAGACAUGAGGAUCACCCAUGUAGUUAAGAUGGCA |  |  | 489 nM | 21.3 nM
7 | AGUCGGAGCAGAGGAUAUACAUGAGGAUCACCCAUGUAAAUGGAAUAAGACUGGAAACAGUCAAUGUAGAAGGCUGCUCCGACA | 68.5 nM | 673 nM |  | 
8 | GCCAUCGCAUGAGGAUAUGCUCCGGUUUCCGGAGCAGAAGGCAUGUCAUAAGACAUGAGGAUCACCCAUGUAGCUAAGAUGGCA |  |  | 307 nM | 11.9 nM
9 | CCCGCGAUGUCAGGAUAUAGUCGGAGGUUCAGACUAGAAGGGACAUGAGGAUCACCCAUGUGCGUGAAAAUUUAAAACCUAGGU | 51.5 nM | 191 nM |  | 
10 | UUUUAACAUGAGGAUCACCCAUGUGAGGAUAUCGAAAUUUAUAUUAAUAUUAUUUUUUCGAGAAGGCACAUUUU | 124 nM | 155 nM |  | 
11 | CCUCCACAUGAGGAUCACCCAUGUCAGGAUAUCGUGUGCGCGUUUUCGGUCUUUCGCGCGAGAAGGGACGUCUG | 26.9 nM | 30.1 nM |  | 
12 | AAUGUGUGUCGAGGAUAUAUAACAUGACAACAAACACAUACAUGAGGAUCACCCAUGUCCCAUGUAUAGAAGGCGAUGUGUGUG |  |  | 219 nM | 434 nM
13 | CUAUUACGAGGAUAUCGUCAGAGUCACAUGAGGAUCACCCAUGUAUCCCACGGACCGGAAUGAGAAGGCGUUCAUG | 288 nM | 769 nM |  | 
14 | UGGAUGUAGGAGAAGGAGGACUUCAUGAGGAUCACCCAUGUGUUAGUACUUAGGAUAUUUGACAACAUGAGGAUCACCCAUGUG |  |  | 105 nM | 96.4 nM
15 | AAGGCCUAUUCCAGGACUAUCGUACUAGAAGGGUGACCUGACAUGAGGAUCACCCAUGUACGGGCACAGGAUAUAGAUGAAAGG |  |  | 50.1 nM | 11.3 nM
16 | UCCGGACAUGAGGAUCACCCAUGUCAGGAUAUACCCGAGGCAGCGAACUCGCUAGCCAGUAGAAGGGACAUGGU | 19.8 nM | 20.8 nM |  | 
17 | AUUAUGCAGCAGGAUAUCGAUCCGCAGUAUGAUCGAGAAGGGCUGACAUGAGGAUCACCCAUGUGCGUCCUAGG | 43.6 nM | 155 nM |  | 
18 | ACUGGUCGAGGAUAUGCAUUCGUGCUUCGGCACGUAAGGUCACAUGAGGAUCACCCAUGUAGAAGGCGACCAGU | 18.2 nM | 36.9 nM |  | 
19 | GUGACGAAUGUAGGAUAUGCUGACCAAUGGUCAGCAGAAGGACAUGAGGAUCACCCAUGUCAUCCUUAUAAUAAAUAACGUCAC | 13.4 nM | 18.1 nM |  | 
20 | UAAUUAAUAAGAUCAAUUAAUUAACAUGAGGAUCACCCAUGUGAGGAUAUCAGCUCGAUUAGAGCUGAGAAGGCACAAUAAUUA | 43.2 nM | 102 nM |  | 
21 | UUUUCUCGUGAGAAGGACAUGAGGAUCACCCAUGUAGGAUAUCGUGGGAGACAGGAAUUGAAUCUUCGGAUUCAAUUCCAGUCU |  |  | 107 nM | 10.1 nM
22 | AUAAUUUUAUUUUUCCCAAGAAUCAGAAGGCAUUACAUGAGGAUCACCCAUGUUUUGGAUAGUAAUGAGGAUAUGAUAUGGUUA | 10.2 nM | 23.5 nM |  | 
23 | AAGAAUAGAAAGAUUAAUAUGAAUACAUGAGGAUCACCCAUGUAGGAUAUCGACGUCAAUGACGUCGAGAAGGACAAAAUAAAU | 9.44 nM | 9.55 nM |  | 
24 | AAGUCGAGCGUGAGGAUAUCGUCCGGACGACCGAACGAGAAGGCACAUGAGGAUCACCCAUGUGAUUCAGCUCA | 19 nM | 70.5 nM |  | 
25 | AGCUACGUUUCGUAGCAGCUAGGUGAGGAUAUCCUUAACAUGAGGAUCACCCAUGUAUAGCCAUGGGAGAAGGCGCCUAGAAAG |  |  | 723 nM | 55.3 nM
26 | AUUUUACAUGAGGAUCACCCAUGUUUUGGCGGGUCAGGAUAUAGAUCGGAUGAGUUCUGUCUAGAAGGGACAUGUU |  |  | 49.7 nM | 29.6 nM
27 | UCUAUAUAGAUUCAUCAAUACAGUAAGGAUAUGAGAUACAUGAGGAUCACCCAUGUGCAUGUGGAUUAGAAGGUACAAUUAACU | 60 nM | 46.3 nM |  | 
28 | ACAUGGAAGCAGGAUAUGCUUGUAUAAUUGUUUGCAGAAGGGCUAACAUGAGGAUCACCCAUGUAAGAGGUCUA | 16.2 nM | 25.8 nM |  | 

Row | Sequence | apparent Kd [1] | apparent Kd [2] | apparent Kd [3] | apparent Kd [4]
29 | UUACUAUUGCAGAAGGCUAAAUAAUAUAUAAAUGGAGGAUAUGCAACAUGAGGAUCACCCAUGUUUCACCCAUAUGAGGAUCAC | 7.7 nM | 9.14 nM |  | 
30 | GUGGCAUACCGAGGAUAUUCAUAUAAUAAAUAAACAUGAGGAUCACCCAUGUGGCGAAAGCCUUGGGAGAAGGCGGAAUGCUAC |  |  | 574 nM | 38.2 nM
31 | UGUGACAUGAGGAUCACCCAUGUAGAGGAUAUAGAGAUGAUGUUAGAGAAGAAUGUGUAGUAAGACUAGAAGGCUAUGUGUGUA | 32.8 nM | 28.2 nM |  | 
32 | AAGCUUGAUCCUCGUGUAUACAUGAGGAUCACCCAUGUGACGCAGGAUAUAGGCGUGUUAGUAGCCUAGAAGGGCGAGCAGCGA | 128 nM | 73.5 nM |  | 
33 | GCGCAUUUAAGAUUUAUAUAAUUGUCAGAAGGUGAAAAGACGACAUGAGGAUCACCCAUGUAAUUCAAGGAUAUGAUUUAGCGC |  |  | 34.3 nM | 13.3 nM
34 | GGACGUCACAUUAACAUGAGGAUCACCCAUGUGAAAACACAUGAGGAUAUGGAUCCUAAUUGGAUCCAGAAGGCAUGGACGUCC |  |  |  | 6.6 nM
35 | UGGUACUUGGGAGGAUAUGGGAAGAUACAUGAGGAUCACCCAUGUUUAAGAAUGCCGAGAGGCAACUAGAAGGCCCUAGUACCU |  |  | 493 nM | 20 nM
36 | CUUUCUUGCAAGGAUAUGCAAUUUAUUAUUUAUGCAGAAGGUGCUACAUGAGGAUCACCCAUGUUUCUGGGUUU | 146 nM | 208 nM |  | 
37 | GGGUGGCGUAGAGGAUAUGUGUUACAUGAGGAUCACCCAUGUGCAUAUGAUGUUCGUGUGUGUGCAUAGAAGGCUACGUCGCUA |  |  | 28.3 nM | 24.3 nM
38 | GUCAGCUCGUGAGGAUAUGCAACACUGCUUCGGCAGUGUAUUAAGAUCACAUGAGGAUCACCCAUGUAGAAGGCACGAGCUGAU | 6.36 nM | 34.8 nM |  | 
39 | UAAAUUUUGUAAGGAUAUACACGAGAUUCAAGUGUAGAAGGUACUUACAUGAGGAUCACCCAUGUAUACAUGGAUACUAGAUAU |  |  | 209 nM | 103 nM
40 | AUGCCCGGAGGAUAUACACUAAAAGUCCGGUGCUAGGGUAGACAUGAGGAUCACCCAUGUAGAAGGCCGAGGCA | 53.2 nM | 101 nM |  | 
41 | ACUGCCACAGGAUAUACGAAACUCUUGGGUUCCGCCGUGUGACAUGAGGAUCACCCAUGUAGAAGGGUGGCUUA | 606 nM | 416 nM |  | 
42 | GGACAUCCCACAGGAUAUGCUGGACUUUGUCCAGCAGAAGGGUGAAAACAUGAGGAUCACCCAUGUAGGAUGUCCAUAUUUAAU |  |  | 112 nM | 643 nM
43 | UAUUUUAACUAAGGAUAUCUGUAUUUUGUUGAAACAUGAGGAUCACCCAUGUUCAUGAAAUUAUAGGAGAAGGUAGAUGAAUAA |  |  | 6.65 nM | 4.95 nM
44 | CGUUGUUGCGCAGGAUAUGCAUUGGAUUACAAUGCAGAAGGGCGAUUACAUGAGGAUCACCCAUGUGUCGACAAUAAGGAAGAG |  |  | 35.9 nM | 34 nM
45 | UUCGAGUAGCAAGGAUAUCUUAUUUAGAUUUUAAGAGAAGGUGCUUCACAGCUACAUGAGGAUCACCCAUGUCUUUCUUCUUAU |  |  | 35.6 nM | 26.3 nM
46 | UUCGCACAUGAGGAUCACCCAUGUCAGGAUAUUGUGGUGGGAACAACUGGGAAACGCACGAGAAGGGACACACA | 36.2 nM | 32.2 nM |  | 
47 | ACCUCACAUGAGGAUCACCCAUGUCAGGAUAUACAAACCGUGAUAAGACACGGUCGUAGUAGAAGGGACUAUGG | 69.5 nM | 24.9 nM |  | 
48 | ACUCGGAGCUGGCGACAGAAGACAUGAGGAUCACCCAUGUAGAGAAGGAGCCCUGGGACCGGUGGCUAGGAUAUUUACAUCGGU | 6.9 nM | 12.3 nM |  | 
49 | GCGGUAAAGAUCCAUUUUUACAACAUGAGGAUCACCCAUGUGCAGGAUAUCGAAUGUUUUAUAUUCGAGAAGGGCAAUUACCGC | 20.7 nM | 57.5 nM |  | 
50 | UCUUUACUGGUCAGGAUAUACAUUCGCUACUCCUUGUAGAAGGGACAUGAGGAUCACCCAUGUACUUUACAUUC | 18.5 nM | 19.5 nM |  | 
51 | GAAAACGCAGAGGAUAUUUCAGAUCAAAGCUGCAAAGAAGGCUGCACAUGAGGAUCACCCAUGUGGUCUUUAAA | 19.3 nM | 202 nM |  | 
52 | CCGGAAAUAGAGGAUAUCGUAUCGGAUACGAUACGAGAAGGCUGUACAUGAGGAUCACCCAUGUGUCCUACCGG | 11.2 nM | 21.6 nM |  | 
53 | GUCCAGUUAGGAUAUCAAUGCCACAACAUGAGGAUCACCCAUGUUUGGGUCCCUCACCAAUGAGAAGGAACGGGAC | 34.7 nM | 99.1 nM |  | 
54 | GUAGCAUACCGAGGAUAUUCAUACCGGAAACGGACAUGAGGAUCACCCAUGUAGCGAAAGCUUUGGGAGAAGGCGGAAUGCUAC |  |  | 905 nM | 33.9 nM
55 | AUAAGCUCGUCAGGAUAUACAACACUGUGUAAGCAGUGUGGUAUGAUCACAUGAGGAUCACCCAUGUAGAAGGGACGAGCUUAU | 6.33 nM | 43.4 nM |  | 

Source: the EternaBench riboswitch data
